These results are taken from article PMC4829350 (Biochimica et biophysica acta, 2014).

Where two headings read alike, the source gives them in different places. Residues, ends and D or L forms follow the SMILES beside them. *: point of attachment. Cbz = O=C(OCc1ccccc1)*

Test [1] concerns the target ChT-L active center of the proteasome (NMR) (Heterocephalus glaber, UniProt G5ASK0). Briefly: Peptidolytic assay, ChT-L activity, naked mole-rat liver subcellular fractions. Format: biochemical.
Test [2] deals with T1, ChT-L active center of the proteasome (mouse) (Mus musculus, UniProt O55234).
T1 sequence (O55234 60-264): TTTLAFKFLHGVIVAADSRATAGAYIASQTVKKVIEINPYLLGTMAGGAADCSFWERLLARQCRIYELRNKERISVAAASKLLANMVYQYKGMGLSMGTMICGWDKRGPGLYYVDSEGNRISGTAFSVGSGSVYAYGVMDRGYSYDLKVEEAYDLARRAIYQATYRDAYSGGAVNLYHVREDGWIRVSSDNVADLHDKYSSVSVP
Briefly: Peptidolytic assay, ChT-L activity, mouse liver subcellular fractions. Format: biochemical.

In test [3] the target is T-L active center of the proteasome (NMR) (Heterocephalus glaber, UniProt A0A0P6JE03). Briefly: Peptidolytic assay, T-L activity, naked mole-rat liver subcellular fractions. To be noted: read-out: T-L IC50 NMR, cytosolic fraction, ± S.E. Format: biochemical.
The target in test [4] is T2, T-L active center of the proteasome (mouse) (Mus musculus, UniProt P70195).
T2 sequence (P70195 44-277): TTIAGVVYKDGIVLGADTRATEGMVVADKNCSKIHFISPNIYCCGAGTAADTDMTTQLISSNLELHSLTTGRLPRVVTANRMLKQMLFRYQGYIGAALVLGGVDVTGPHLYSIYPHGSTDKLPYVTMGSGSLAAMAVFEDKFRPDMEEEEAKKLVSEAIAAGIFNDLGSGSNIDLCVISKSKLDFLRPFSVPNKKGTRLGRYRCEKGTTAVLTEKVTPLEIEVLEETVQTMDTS
Description: Peptidolytic assay, T-L activity, mouse liver subcellular fractions. The class given is biochemical. The procedure, abridged: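 Female mice aged 4–6 months; liver split into cytosolic, microsomal and nuclear fractions. T-L activity was read with a fluorogenic AMC peptide, against an AMC standard curve, as pmol AMC/min/μg protein. Inhibitor classes were titrated: boronate 5nM–10μM, lactone 0.2μM–8μM, aldehyde and vinyl sulfone 10μM–250μM. IC50 was taken as 50% activity loss, from exponential-decay or sigmoidal fits.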

The target of test [5] is human 26S proteasome [h26S] (Homo sapiens, UniProt P20618+P28074). Description: ChT-L activity of purified human 26S proteasome with supernatants or fractions. Format: biochemical. To be noted: 10 nM BZ.
In test [6] the test system is ProtNMR (naked mole-rat partially purified proteasome). The class given is biochemical, Heterocephalus glaber.
Test [7] concerns the target T3, ProtMS (mouse partially purified proteasome) (Mus musculus, UniProt O55234).
T3 sequence (O55234 60-264): T1 sequence (O55234 60-264)
Format: biochemical.

Test [8] relates to naked mole-rat proteasome (ChT-L activity) with HSPs of NMR cytosol/supernatant. Format: biochemical, Heterocephalus glaber. To be noted: for effect on inhibition resistance / sensitivity to inhibition: NMR cytosolic fraction or SNNMR + Prot, 20 μM MG132. The method in brief:
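HSP antibodies (anti-HSP72, -HSP40, -HSP25 or -HSP90; 10pg to 400pg, serially diluted in PBS/50% glycerol) or small-molecule HSP72 inhibitors (25nM to 1000nM; 10μM to 1000μM) added to NMR cytosolic lysate or 100,000xg supernatant. Incubated 1hr at 30°C with 1mM ATP. Human 26S or partially purified NMR proteasome then added. ChT-L activity read with Suc-LLVY-AMC ± 20μM MG132, as pmol AMC/min/μg protein.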

For test [9], the system named is human 26S proteasome [h26S] in SNNMR. The class given is biochemical. To be noted: h26S in SNNMR challenged with MG132. The procedure, abridged:
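Naked mole-rat liver cytosolic lysate or its high-speed supernatant was incubated at 30°C for 1hr with 1mM ATP plus anti-chaperone antibodies (HSP72, HSP40, HSP25, HSP90; 10pg–400pg) or HSP72 inhibitors (25nM–1000nM or 10μM–1000μM). Purified human 26S proteasome was then added, and ChT-L activity was read with Suc-LLVY-AMC ± 20μM MG132.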

The mark [10] stands for this setting: ChT-L IC50 Ms, cytosolic fraction, ± S.E.
The mark [11] stands for this setting: sample ProtNMR + FT, 20 μM MG132.
Where [12] appears, read: sample ProtNMR + FT, 50 μM MG132.
Where [13] appears, read: sample ProtNMR + R, 20 μM MG132.
The mark [14] stands for this setting: sample ProtNMR + R, 50 μM MG132.
[15] abbreviates: sample ProtNMR + SN, 20 μM MG132.
Where [16] appears, read: sample ProtNMR + SN, 50 μM MG132.
[17] abbreviates: sample ProtMS + FT, 20 μM MG132.
Where [18] appears, read: sample ProtMS + FT, 50 μM MG132.
The mark [19] stands for this setting: sample ProtMS + SN, 20 μM MG132.
Where [20] appears, read: sample ProtMS + SN, 50 μM MG132.

With `CC(C)CC(C=CS(C)(=O)=O)NC(=O)[C@H](CC(C)C)NC(=O)[C@H](CC(C)C)NC(=O)CCCCCNC(=O)CCCCCNC(=O)CCCCCNC(=O)CC12CC3CC(CC(C3)C1)C2` (stereo partly drawn) [Adh (VS), adamantane-acetyl-(6-aminohexanoyl)3-(leucinyl)3-vinyl-(methyl)-sulfone], the “ChT-L IC50 in naked mole-rat relative to mouse cytosolic extracts” value in test [1] (cytosolic extracts) was found to be 22 fold. In addition, the concentration for half-maximal inhibition (IC50) worked out at 125 ± 5.6 µM in test [1] (read-out: ChT-L IC50 NMR, cytosolic fraction, liver, ± S.E.); 5.56 ± 1.57 µM in test [2] (read-out: ChT-L IC50 Ms, cytosolic fraction, ± S.E.); 80.6 ± 2.5 µM in test [3]; 16.2 ± 1.9 µM in test [4] (read-out: T-L IC50 Ms, cytosolic fraction, ± S.E.).
As for `CC(C)C[C@H](NC(=O)[C@H](Cc1ccccc1)NC(=O)c1cnccn1)B(O)O` [BZ, bortezomib], the “ablation of ChT-L activity of h26S” value in test [5] (h26S without fr.23) worked out at 75%. The “reduction of ChT-L activity of h26S” value in [5] (in the presence of fr. 23) was 30%.
In test [2] (setting [10]), `CC(=O)N[C@@H](CSC(=O)[C@]1([C@@H](O)C(C)C)NC(=O)[C@H](C)[C@@H]1O)C(=O)O` [LC, lactacystin] gave an IC50 of 0.156 ± 0.005 µM.
For `CC(C)C[C@@H](C=O)NC(=O)[C@H](CC(C)C)NC(=O)[C@H](CC(C)C)NC(=O)OCc1ccccc1` [MG132, N-(benzyl-oxycarbonyl) leucinyl-leucinyl-leucinal] (Cbz-Leu-Leu-Leu-aldehyde), the IC50 in [2] (setting [10]) was determined as 8.22 ± 2.75 µM; in test [2] (ChT-L IC50 Ms, microsomal fraction), 0.99 µM; in test [2] (ChT-L IC50 Ms, nuclear fraction, ± S.E.), 4.6 ± 1.62 µM; in test [4] (T-L IC50 Ms, cytosolic fraction, ± S.E.), 14.6 ± 4.4 µM; in test [4] (T-L IC50 Ms, microsomal fraction), 6.63 µM; in test [4] (T-L IC50 Ms, nuclear fraction, ± S.E.) it was 12.8 ± 4.7 µM. Moreover, the “ChT-L activity, Mean ± SE” value is given as 40 ± 18 pmol AMC/min/μg protein in test [6] (sample ProtNMR + FT (flow-through), 10 μM MG132); 27 ± 18 pmol AMC/min/μg protein in test [6] (setting [11]); 16 ± 13 pmol AMC/min/μg protein in test [6] (setting [12]); 542 ± 181 ^# pmol AMC/min/μg protein in test [6] (sample ProtNMR + R (retentate), 10 μM MG132); 479 ± 146 ^# pmol AMC/min/μg protein in test [6] (setting [13]); 378 ± 104 ^# pmol AMC/min/μg protein in [6] (setting [14]). Besides, the “ChT-L activity, Mean ± SE” value in test [6] (sample ProtNMR + SN (NMR supernatant), 10 μM MG132) is 488 ± 58 ^# pmol AMC/min/μg protein; in [6] (setting [15]), 499 ± 71 ^# pmol AMC/min/μg protein; in test [6] (setting [16]), 327 ± 104 ^# pmol AMC/min/μg protein; in test [6] (sample ProtNMR, 10 μM MG132), 72 ± 13 pmol AMC/min/μg protein; in [6] (sample ProtNMR, 20 μM MG132) it was 43 ± 0.3 pmol AMC/min/μg protein; in test [6] (sample ProtNMR, 50 μM MG132), 23 ± 1.0 pmol AMC/min/μg protein. For the same molecule, the “ChT-L activity, Mean ± SE” value in [7] (sample ProtMS + FT (flow-through), 10 μM MG132) is on record as 17 ± 0.3 pmol AMC/min/μg protein; in test [7] (setting [17]), 15 ± 3.0 pmol AMC/min/μg protein; in test [7] (setting [18]) it was 3.0 ± 1.9 pmol AMC/min/μg protein; in test [7] (sample ProtMS + R (retentate), 10 μM MG132), 178 ± 72 ^# pmol AMC/min/μg protein; in test [7] (sample ProtMS + R, 20 μM MG132), 172 ± 70 ^# pmol AMC/min/μg protein; in [7] (sample ProtMS + R, 50 μM MG132), 89 ± 12 ^# pmol AMC/min/μg protein. Moreover, the “ChT-L activity, Mean ± SE” value is reported as 126 ± 22 ^# pmol AMC/min/μg protein in [7] (sample ProtMS + SN (NMR supernatant), 10 μM MG132); 116 ± 20 ^# pmol AMC/min/μg protein in test [7] (setting [19]); 84 ± 34 ^# pmol AMC/min/μg protein in test [7] (setting [20]); 25 ± 0.1 pmol AMC/min/μg protein in test [7] (sample ProtMS, 10 μM MG132); 17 ± 0.2 pmol AMC/min/μg protein in [7] (sample ProtMS, 20 μM MG132); 11 ± 0.1 pmol AMC/min/μg protein in test [7] (sample ProtMS, 50 μM MG132). Further, the “% Inhibition” value in [6] (sample ProtNMR + FT, 10 μM MG132) worked out at 83.1%; in [6] (setting [11]), 88.6%; in [6] (setting [12]) it was 93.2%; in test [6] (sample ProtNMR + R, 10 μM MG132) it was 31.0%; in test [6] (setting [13]), 39.0%; in test [6] (setting [14]) it was 51.8%. Further, the “% Inhibition” value in [6] (sample ProtNMR + SN, 10 μM MG132) came to 51.7%; in [6] (setting [15]), 50.6%; in test [6] (setting [16]) it was 67.7%; in [6] (sample ProtNMR, 10 μM MG132), 86.0%; in test [6] (sample ProtNMR, 20 μM MG132) it was 91.6%; in test [6] (sample ProtNMR, 50 μM MG132) it was 95.5%. Also, the inhibition at 10 µM in test [7] (sample ProtMS + FT, 10 μM MG132) is 85.5%; in test [7] (sample ProtMS + R, 10 μM MG132), 36.9%; in [7] (sample ProtMS + SN, 10 μM MG132) it was 52.1%; in test [7] (sample ProtMS, 10 μM MG132), 87.6%. The inhibition at 20 µM in test [7] (setting [17]) came to 87.2%; in test [7] (sample ProtMS + R, 20 μM MG132) it was 39%; in test [7] (setting [19]), 55.9%; in [7] (sample ProtMS, 20 μM MG132) it was 91.5%. Besides, the inhibition at 50 µM in [7] (setting [18]) turned out to be 97.4%; in [7] (sample ProtMS + R, 50 μM MG132), 68.4%; in test [7] (setting [20]), 68.1%; in test [7] (sample ProtMS, 50 μM MG132), 94.5%.
Take `N#Cc1ccc(COC[C@H]2O[C@@H](n3c(NCc4ccc(Cl)c(Cl)c4)nc4c(N)ncnc43)[C@H](O)[C@@H]2O)cc1` [VER155008]: the “effect on inhibition resistance / sensitivity to inhibition” value in test [8] was “did not disrupt the inhibition resistance”. In [8] (titration 25nM to 1000nM), the “effect on proteasome activity associated with SNNMR” value is “had no effect”. In addition, the “effect on inhibition resistance” value in [9] was “did not disrupt the inhibition resistance”.
Take `NS(=O)(=O)C#Cc1ccccc1` [pifithrin-μ]: in test [8], the “effect on inhibition resistance / sensitivity to inhibition” value is listed as “attenuated resistance to inhibition”.

One may read the IC50 as the concentration that inhibits the measured activity by half. One may read the % Inhibition as the change of the read-out against control, counted positive when it falls. One may read the inhibition as the share of the control response that was lost under treatment.
